Screens: PubChem, Johns Hopkins Ion Channel Center
KCNQ1 inh: blocks the human KCNQ1 potassium channel; AID 2642; B-score at 10 µM; P51787; CHO-K1 KCNQ1, FluxOR thallium flux fluorescence; hits give high values; actives 1.3% (n = 310,000);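 active means compounds whose thallium flux B-score, printed positive for inhibition, exceeds three library SD while starting fluorescence stays within three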;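 further: channel opened by potassium depolarization with thallium stimulus after 20 min compound exposure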
KCNQ1 act: human KCNQ1 channel potentiation or activation; P51787; CHO-K1 KCNQ1, thallium flux FluxOR fluorescence; hits give high values; B-score at 10 µM; actives 0.35% (n = 310,000); AID 2648;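 active means fluorescence ratio B-score, a plate-corrected score, at least three library SD, with initial intensity B-score within 5 SD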
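Test system: CHO-K1 cells stably expressing KCNQ1 / Medium: assay buffer / Also added: depolarizing K+/Tl+ stimulus, K2SO4 and Tl2SO4 each 12.5 mM in 5x stock / Incubation: 90 min dye loading and 20 min compound exposure, both at room temperature / Signal: thallium influx via FluxOR fluorescence, kinetic imaging / Evaluation: B score of baseline-normalized fluorescence ratio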
Kir21 block: blocks the mouse Kir2.1 inward-rectifier potassium channel | P35561 | HEK293-Kir2.1, FluxOR thallium flux fluorescence; hits give low values | B-score at 10 µM | actives 0.85% (n = 310,000) | AID 1672;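 active means fluorescence ratio B-score at or below minus 3 SD of library scores, with starting-brightness B-score within 2 SD, cut at about -4.2 in these data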;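 further: channel flux triggered by added potassium and thallium sulfate stimulus; B-score of peak minus minimum fluorescence over baseline after thallium stimulus; more negative B-score means stronger Kir2.1 block with less thallium influx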
KCNK3 block: human KCNK3 channel inhibition, primary screen. actives 0.84% (n = 340,000). AID 602410. O14649. B-score at 10 µM. CHO-KCNK3 thallium flux, FluxOR fluorescence; hits give low values;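 active means B-score under library mean minus 4 SD, starting fluorescence ratio at most library mean plus 5 SD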;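 further: more negative B-score means stronger inhibition of thallium flux through KCNK3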
Target sequence (O14649 whole entry, looked up): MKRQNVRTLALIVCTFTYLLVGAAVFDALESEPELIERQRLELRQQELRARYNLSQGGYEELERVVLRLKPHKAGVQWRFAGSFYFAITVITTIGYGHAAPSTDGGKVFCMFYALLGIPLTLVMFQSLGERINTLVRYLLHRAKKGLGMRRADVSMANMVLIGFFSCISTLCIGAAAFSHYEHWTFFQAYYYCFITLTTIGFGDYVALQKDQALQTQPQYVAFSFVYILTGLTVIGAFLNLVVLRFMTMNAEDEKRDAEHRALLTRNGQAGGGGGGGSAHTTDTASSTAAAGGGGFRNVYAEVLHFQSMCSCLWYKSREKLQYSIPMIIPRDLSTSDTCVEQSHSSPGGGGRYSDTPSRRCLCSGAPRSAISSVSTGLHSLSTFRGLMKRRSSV
KCNK9 inh: inhibitors of human KCNK9 two-pore domain potassium channel; HEK293 KCNK9, FluxOR thallium flux fluorescence; hits give low values; AID 488922; actives 1.2% (n = 310,000); B-score at 10 µM; Q9NPC2;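 active means ratio B-score over 3 SD below the library mean, with starting fluorescence within 5 SD of its mean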;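 further: negative B-score means less thallium flux so channel inhibition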
hERG rescue: shields human hERG channel from block by proarrhythmic agents; Q12809; CHO-hERG, FluxOR thallium flux, dofetilide IC70 present; activation (rescue from dofetilide block), less the hit threshold, % at 10 µM; actives 0.51% (n = 310,000); AID 1511;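 active means activation above the mean of controls blocked by dofetilide plus 5 SD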;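 further: thallium influx through hERG after potassium depolarization seen as dye fluorescence rise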
* = called active by the depositor; i = inactive; · = no result shown. Shown are actives, neighbours in structure and some others; about 3.8% of the full set was active somewhere.

SMILES	KCNQ1 inh	KCNQ1 act	Kir21 block	KCNK3 block	KCNK9 inh	hERG rescue
OC(CNCCc1ccc(C(F)(F)F)cc1)COc1cccc2ccccc12 (configuration not stated)	i	i	-8.02*	i	i	5.3*
O=C(c1ccccc1)c1ccc(OCC(O)CNCc2ccc(Cl)cc2)cc1 (configuration not stated)	i	i	-4.7*	i	i	-16
O=C(O)COc1ccccc1Cc1ccccc1	i	i	0.14	i	i	-4
COC(=O)[C@H](C)NC(=O)Nc1cc(Cl)ccc1C	i	13*	0.73	i	i	1
N/C(Cc1ccc(Cl)cc1)=N\OC(=O)c1ccc2ccccc2c1	i	i	1.8	i	i	-2
Cc1cccc(N(C)S(=O)(=O)c2cccc3nsnc23)c1	i	i	-4.3*	i	i	-5
Cc1ccc(OCC(=O)NNC(=S)NC(=O)C2CC2)c(C)c1	i	i	0.25	i	i	-10
COc1ccc(C(=O)NCc2ccc(S(N)(=O)=O)cc2)cc1[N+](=O)[O-]	i	i	-0.04	i	i	-9
OC(CNC1Cc2ccccc2C1)COc1ccc(Cl)cc1 (configuration not stated)	i	i	-4.2*	i	i	-11
NCCNc1ccc(C(=O)N2c3ccccc3Sc3ccccc32)cc1[N+](=O)[O-]	8*	i	-4.9*	i	i	-31
CCCC(=O)OCC(=O)Nc1ccc(N=Nc2ccccc2)cc1	·	·	·	i	·	·
O=C(Nc1ccc(C(=O)N2CCCCC2)cc1)C1CCCCC1	i	i	1.59	i	i	9.1*
O=C(CN1CCN(S(=O)(=O)N2CCOCC2)CC1)Nc1ccc(Cl)c(Cl)c1	i	i	0.35	i	i	-2
COc1ccc(CN(C(=O)c2nsc(Cl)c2Cl)C(C(=O)NC2CCCC2)c2ccc(C)cc2)cc1 (configuration not stated)	11*	i	0.62	i	i	-18
CCOC(=O)c1oc2nc(CC(C)C)c3c(c2c1N)CCCC3	i	i	0.86	i	i	-5
O=[N+]([O-])c1cccc(CSc2nnc(Cc3ccccc3)n2-c2ccc(F)cc2)c1	i	i	-5.8*	i	i	-8
Cc1ccc(OCC(=O)NNC(=S)NC(=O)C(C)(C)C)c(Br)c1	i	9*	-1.6	i	i	-5
OC(CNCc1ccccc1)COc1ccccc1 (configuration not stated)	i	i	0.09	i	i	-11
Cc1cc(C(=O)Nn2c(-c3ccc(Br)cc3)nc3ccccc3c2=O)ccc1[N+](=O)[O-]	6*	i	0.93	i	i	-10
CC(=O)N1CCN(S(=O)(=O)c2cccc(C(=O)NNC(=O)COc3ccc(Cl)cc3C)c2)CC1	i	i	2.8	i	i	-16
COc1cccc(CNCC(O)COc2ccc(C(=O)c3ccccc3)cc2)c1 (configuration not stated)	i	i	-5.4*	i	i	-9
CCN(CC)C(=O)CSc1ncnc2c1nnn2-c1ccc(OC)cc1	i	i	0.34	i	i	-10
Cn1ccnc1C(=O)c1cccc([N+](=O)[O-])c1	i	8*	-1.5	i	i	-6
Cc1cc(C)c(C)c(S(=O)(=O)NCc2cccnc2)c1C	i	i	-4.7*	i	i	-8
Cc1ccc(C(=O)NCC(C)NC(=O)c2ccc(C)c([N+](=O)[O-])c2)cc1[N+](=O)[O-] (configuration not stated)	i	i	0.53	i	i	-14
SMILES	KCNQ1 inh	KCNQ1 act	Kir21 block	KCNK3 block	KCNK9 inh	hERG rescue
N/C(Cc1ccc(Cl)cc1)=N\OC(=O)c1cccc2ccccc12	i	i	-0.21	i	-14*	-3
Cc1c(C(=O)NCCSCc2ccccc2)cccc1[N+](=O)[O-]	i	i	1.5	i	i	-4
CN(C(=O)CSc1ncnc2sc(-c3ccccc3)cc12)C1CCS(=O)(=O)C1 (configuration not stated)	i	77*	1.59	i	i	49.0*
CN(C)S(=O)(=O)c1cccc2nsnc12	i	i	0.21	i	i	-1
COc1ccc(C(=O)On2c(-c3ccc(Br)cc3)nc3ccccc3c2=O)cc1	i	10*	-0.2	i	i	1
OC(CNC1CCCc2ccccc21)COc1c(Cl)cccc1Cl (configuration not stated)	i	i	-8.9*	i	i	-8
Cc1ccc(C(=O)NNC(=S)NCC2CCCO2)cc1[N+](=O)[O-] (configuration not stated)	i	i	1.1	i	i	-11
N=c1sccn1CC(=O)Nc1ccccc1Sc1ccccc1	i	i	-4.8*	i	i	-3
CC(COc1ccccc1Cc1ccccc1)N1CCCCC1 (configuration not stated)	i	i	-5.8*	·	i	-11
O=C(NCc1nc2ncc(Br)cc2[nH]1)c1ccccc1	i	i	0.24	i	i	6.2*
Oc1c(Br)cc(Br)cc1/C=N/c1nc2c(s1)CCCC2	i	13*	-1.8	i	i	-28
CCC(=O)Nc1nnc(S(=O)(=O)N2CCCCCC2)s1	i	i	0.39	i	i	-8
COc1ccccc1N(CC(=O)NCCSCc1ccc(C)cc1)S(=O)(=O)c1ccccc1	10*	i	0.04	i	i	-18
Cc1ccc(S(=O)(=O)N2CCC(C(=O)OCC(=O)NC(C)c3ccc(F)cc3)CC2)cc1C (configuration not stated)	·	·	·	i	·	·
Cc1cc(C)c(C)c(S(=O)(=O)NCc2ccco2)c1C	i	i	-7.7*	·	i	-12
Cn1ccnc1C(=O)c1ccc(NN)c([N+](=O)[O-])c1	i	i	-0.08	i	i	-15
Cc1ccc(OCC(=O)NNC(=S)NC(=O)C2CCCCC2)c(C)c1	i	8*	-0.15	i	i	-5
COC(=O)Oc1c(Br)c(=O)oc2ccccc12	i	i	-4.8*	i	i	-34
CCOC(=O)Cc1csc(NC(=S)NC(=O)c2ccccc2Br)n1	i	17*	1.43	i	i	14.7*
CC(C)c1ccc(OCC(=O)NNC(=S)NC(=O)c2cccs2)c(Br)c1	i	30*	-0.67	i	i	-12
Cc1ccc(S(=O)(=O)NCc2ccco2)cc1C	i	i	0.84	i	i	-3
Cc1ccc(C(=O)NCCSCc2ccc(Cl)cc2Cl)cc1[N+](=O)[O-]	8*	i	0.46	i	i	-7
